Experimental data gathered from unrelated publications.
Lines come from different studies, so protocols differ.

Compound | system | setting | endpoint | value
COC(=O)CN(CCCc1ccccc1)CC(=O)N[C@@H](Cc1c[nH]cn1)c1nc(C)no1 | male C57BL/6 mouse, plasma | intraperitoneal, 30 mg/kg | AUC | 200 ng·h/mL
CC[C@H](C)[C@@H]1NC(=O)[C@@](C)(NC(=O)[C@H](CCCNC(=N)N)NC(=O)[C@H](CC(C)C)NC(=O)[C@@H](NC(=O)[C@H](CCC(N)=O)NC(=O)[C@H](CC(C)C)NC(C)=O)[C@@H](C)O)CCCC=CCCC[C@@](C)(C(=O)N[C@@H](CC(C)C)C(=O)N[C@@H](Cc2ccc3ccccc3c2)C(N)=O)NC(=O)[C@H](CCCNC(=N)N)NC(=O)[C@H](CCC(N)=O)NC1=O | male BALB/c mouse, plasma | intravenous, 5 mg/kg | AUC(0-inf) | 126000 ng·h/mL
CC1(C)c2nc(-c3ccc(F)cc3)c(Nc3ccc(F)cc3)n2CCN1C(=O)CN | mouse, plasma | oral, 2 mg/kg | AUC | 0.78 µM·h
COc1ccc2nccc(N3CCc4c(cc(Cn5ccnc5)cc4-c4cn(C)nc4C(F)(F)F)C3=O)c2c1 | male CD-1 mouse, plasma | intravenous, 3 mg/kg | AUC(0-inf) | 1840 ng·h/mL
CC(C)(O)c1cn(-c2ccc(-c3cc(F)c(CO)c(S(C)(=O)=O)c3)cc2)c(C(C)(C)c2cccc(F)c2Cl)n1 | male C57BL/6 mouse, serum | oral, 10 mg/kg | AUC | 6.9 µM·h
CC(C)(C)c1ccc(O)c(CN(Cc2cc(C(C)(C)C)ccc2O)C2CCC(NC(N)=O)CC2)c1 (stereo not drawn) | male C57BL/6 mouse, plasma | intraperitoneal, 5 mg/kg, single dose | AUC(0-inf) | 6180 ng·h/mL
CC(C)Oc1c(NC(=O)c2ccc(NC(=O)[C@H](CC(N)=O)NC(=O)c3ccc(NC(=O)c4ccc(C#N)cc4)cc3)cc2)ccc(C(=O)Nc2ccc(C(=O)O)cc2)c1O | male CD-1 mouse, plasma | subcutaneous, 5 mg/kg, single dose | AUC | 517 ng·h/mL
CNC(=O)[C@H](Cc1c[nH]cn1)NC(=O)CN(CCCc1ccccc1)CC(=O)OC | male C57BL/6 mouse, plasma | intraperitoneal, 30 mg/kg | AUC | 1000 ng·h/mL
NC[C@@H]1O[C@H](O[C@H]2[C@@H](O)[C@H](O[C@@H]3[C@@H](O)[C@H](N)C[C@H](N)[C@H]3O[C@H]3O[C@H](CO)[C@@H](O)[C@H](O)[C@H]3N)O[C@@H]2CO)[C@H](N)[C@@H](O)[C@@H]1O | male BALB/c mouse, plasma | intravenous, 15 mg/kg | AUC | 30600 ng·h/mL
OC[C@H]1O[C@@H](c2ccc(Cl)c(Cc3ccc(O[C@H]4CCOC4)cc3)c2)[C@H](O)[C@@H](O)[C@@H]1O | CD-1 mouse, plasma | oral, 10 mg/kg | AUC | 741 ng·h/mL
CCc1cc(C(=O)NC)c2nccc(N3CCc4c(cc(Cn5ccnc5)cc4-c4cn(C)nc4C(F)(F)F)C3=O)c2c1 | male CD-1 mouse, plasma | oral, 150 mg/kg | AUC(0-inf) | 527000 ng·h/mL
CC(C)(O)c1cn(-c2ccc(-c3cc(F)c(CO)c(S(C)(=O)=O)c3)cc2F)c(C(C)(C)c2c(Cl)cccc2Cl)n1 | male C57BL/6 mouse, serum | oral, 10 mg/kg | AUC | 7.4 µM·h
